Measurements pooled from the literature.
Each line is one published result; the experiments were not run side by side.
Organism: Staphylococcus aureus
Observed: microbial growth

CC(=O)NC[C@H]1CN(c2ccc(N3CCOCC3)c(F)c2)C(=O)O1  MIC (broth dilution; ATCCBAA44 BAA44): 0.5 µg/mL
COc1cc2cc(CNCCN3CCN(C)CC3)c(SCc3ccccc3)nc2c(OC)c1OC  MIC (broth dilution): 128 µg/mL
O=C(N[C@H](CO)[C@H](O)c1ccc([N+](=O)[O-])cc1)C(Cl)Cl  MIC (broth dilution; ATCC25923): 6.25 µg/mL
CC[C@H]1OC(=O)[C@H](C)[C@@H](O[C@H]2C[C@@](C)(OC)[C@@H](O)[C@H](C)O2)[C@H](C)[C@@H](O[C@@H]2O[C@H](C)C[C@H](N(C)C)[C@H]2O)[C@](C)(O)C[C@@H](C)/C(=N\OCOCCOC)[C@H](C)[C@@H](O)[C@]1(C)O  MIC (agar dilution; ATCC29213): 4 µg/mL
C[C@H]1COc2c(N3CCN(C)CC3)c(F)cc3c(=O)c(C(=O)O)cn1c23  MIC (broth dilution; ATCCBAA44; 18 h): 50 µM
COc1cccc(OC)c1C(=O)N[C@@H]1C(=O)N2[C@@H]1SC(C)(C)[C@@H]2C(=O)O  MIC (broth dilution; ATCCBAA44 BAA44): > 64 µg/mL
CC1(C)S[C@@H]2[C@H](NC(=O)[C@H](N)c3ccccc3)C(=O)N2[C@H]1C(=O)O  MIC (agar dilution; ATCC43300): > 128 µg/mL
COc1ccc(N2N=C(C(=O)c3ccc(Nc4cnccn4)cc3)SC2=C(C#N)C#N)cc1  MIC (broth dilution; ATCC25923): 3.12 µg/mL
CC[C@H]1OC(=O)[C@H](C)[C@@H](O[C@H]2C[C@@](C)(OC)[C@@H](O)[C@H](C)O2)[C@H](C)[C@@H](O[C@@H]2O[C@H](C)C[C@H](N(C)C)[C@H]2O)[C@](C)(O)C[C@@H](C)C(=O)[C@H](C)[C@@H](O)[C@]1(C)O  MIC (broth dilution; ATCCBAA44 BAA44): > 64 µg/mL
N=c1sc(C(=O)c2ccc(Nc3cnccn3)cc2)nn1-c1ccccc1  MIC (broth dilution; ATCC25923): 50 µg/mL
O=C1/C(=C/c2ccc3ccccc3c2O)NC(=S)N1c1ccccc1  MIC (broth dilution; ATCC6538): 22 µg/mL
COc1c(N2C[C@@H]3CCCN[C@@H]3C2)c(F)cc2c(=O)c(C(=O)O)cn(C3CC3)c12  MIC (broth dilution; ATCC33591 MRSA): 0.125 µg/mL
CNC(C)C1CCC(N)C(OC2C(N)CC(N)C(OC3OCC(C)(O)C(NC)C3O)C2O)O1 (stereo not drawn)  MIC (broth dilution): 2 µg/mL
CCCCCCC#Cc1cncc(-c2nnc(SCc3ccc(Cl)cc3)n2CCCN)c1  MIC (broth dilution; ATCC29213): 8 µg/mL
CCCCCCCCN=c1ccn(CCCCCCCCCCn2ccc(=NCCCCCCCC)cc2)cc1  MIC (MRSA USA300; drug-resistant strain): 0.5 µM
Cc1ccc2[nH]nc(-c3nnc(Nc4ccc(Cl)c(Br)c4)s3)c2c1  MIC (ATCC29213): 204 µg/mL
CC1(C)S[C@@H]2[C@H](NC(=O)[C@H](N)c3ccc(O)cc3)C(=O)N2[C@H]1C(=O)O  MIC (broth dilution; ATCCBAA44 BAA44): 64 µg/mL
CCCCCCCCCCCC[N+](C)(C)Cc1ccccc1  MIC (ATCC33591 MRSA; drug-resistant strain): 32 µM
CCCCCCC#Cc1cncc(-c2nnc(SCc3cc([N+](=O)[O-])cc([N+](=O)[O-])c3)n2CCCN)c1  MIC (broth dilution; MRSA): 8 to 16 µg/mL
CN1CCN(CCNCc2cc3ccccc3nc2SCc2ccccc2)CC1  MIC (broth dilution): 64 µg/mL
CN[C@H](CC(C)C)C(=O)N[C@H]1C(=O)N[C@@H](CC(N)=O)C(=O)N[C@H]2C(=O)N[C@H]3C(=O)N[C@H](C(=O)N[C@H](C(=O)O)c4cc(O)cc(O)c4-c4cc3ccc4O)[C@H](O[C@H]3C[C@](C)(N)[C@@H](O)[C@H](C)O3)c3ccc(c(Cl)c3)Oc3cc2cc(c3O[C@@H]2O[C@H](CO)[C@@H](O)[C@H](O)[C@H]2O[C@H]2C[C@](C)(NCc3ccc(-c4ccc(Cl)cc4)cc3)[C@@H](O)[C@H](C)O2)Oc2ccc(cc2Cl)[C@H]1O  MIC (broth dilution): 2 µM
Cc1ccc2[nH]nc(-c3nnc(Nc4ccc(C(F)(F)F)cc4)s3)c2c1  MIC (ATCC29213): 14.4 µg/mL
CCCCCCC#Cc1cncc(-c2nnc(SCc3cc([N+](=O)[O-])cc([N+](=O)[O-])c3)n2C2CCNCC2)c1  MIC (broth dilution; MRSA): 8 µg/mL
COc1ccc(N2N=C(C(C)=O)SC2=C(C#N)C(=O)c2ccc(Nc3cnccn3)cc2)cc1  MIC (broth dilution; ATCC25923): 6.25 µg/mL
CN[C@H](CC(C)C)C(=O)N[C@H]1C(=O)N[C@@H](CC(N)=O)C(=O)N[C@H]2C(=O)N[C@H]3C(=O)N[C@H](C(=O)N[C@H](C(=O)O)c4cc(O)cc(O)c4-c4cc3ccc4O)[C@H](O)c3ccc(c(Cl)c3)Oc3cc2cc(c3O[C@@H]2O[C@H](CO)[C@@H](O)[C@H](O)[C@H]2O[C@H]2C[C@](C)(N)[C@H](O)[C@H](C)O2)Oc2ccc(cc2Cl)[C@H]1O  MIC (broth dilution; MRSA): 0.67 µM
C=C[C@]1(C)C[C@@H](OC(=O)CS[C@@H]2C[C@H]3CC[C@@H](C2)N3C)[C@]2(C)[C@H](C)CC[C@]3(CCC(=O)[C@H]32)[C@@H](C)[C@@H]1O  MIC (agar dilution; ATCC29213): 0.0625 µg/mL
CC1(C)S[C@@H]2[C@H](NC(=O)[C@H](N)c3ccccc3)C(=O)N2[C@H]1C(=O)O  MIC (broth dilution; ATCC25923; 12 h): 0.13 µg/mL
CC(=O)NC[C@H]1CN(c2ccc(N3CCOCC3)c(F)c2)C(=O)O1  MIC (agar dilution; ATCC25923): 1 µg/mL
CN1CCN(CCNCc2cc3cc(Br)ccc3nc2SCc2ccccc2)CC1  MIC (broth dilution): 16 µg/mL
CN[C@H](CC(C)C)C(=O)N[C@H]1C(=O)N[C@@H](CC(N)=O)C(=O)N[C@H]2C(=O)N[C@H]3C(=O)N[C@H](C(=O)N[C@H](C(=O)O)c4cc(O)cc(O)c4-c4cc3ccc4O)[C@H](O)c3ccc(c(Cl)c3)Oc3cc2cc(c3O[C@@H]2O[C@H](CO)[C@@H](O)[C@H](O)[C@H]2O[C@H]2C[C@](C)(N)[C@H](O)[C@H](C)O2)Oc2ccc(cc2Cl)[C@H]1O  MIC (MRSA): 0.5 µg/mL
CN[C@H](CC(C)C)C(=O)N[C@H]1C(=O)N[C@@H](CC(N)=O)C(=O)N[C@H]2C(=O)N[C@H]3C(=O)N[C@H](C(=O)N[C@H](C(=O)O)c4cc(O)cc(O)c4-c4cc3ccc4O)[C@H](O)c3ccc(c(Cl)c3)Oc3cc2cc(c3O[C@@H]2O[C@H](CO)[C@@H](O)[C@H](O)[C@H]2O[C@H]2C[C@](C)(N)[C@H](O)[C@H](C)O2)Oc2ccc(cc2Cl)[C@H]1O  MIC (broth dilution; ATCCBAA44 BAA44): 1 µg/mL
c1ccc(CSc2nc3ccc(-c4ccccc4)cc3cc2CNCc2ccc(CN3CCCC3)cc2)cc1  MIC (broth dilution): > 128 µg/mL
[H]/N=C(\N/C(=N/[H])NCCCCCCNC(=N)NC(=N)Nc1ccc(Cl)cc1)Nc1ccc(Cl)cc1  MIC (MSSA): 0.5 µM
Cc1ccc2[nH]nc(-c3nnc(Nc4ccc([N+](=O)[O-])cc4)s3)c2c1  MIC (ATCC29213): 37.4 µg/mL
CCCCCCC#Cc1cncc(-c2nnc(SCc3cc(C(F)(F)F)cc(C(F)(F)F)c3)n2CCCN)c1  MIC (broth dilution; MRSA): 4 µg/mL
C[C@H]1COc2c(N3CCN(C)CC3)c(F)cc3c(=O)c(C(=O)O)cn1c23  MIC (ATCC29213 MSSA; drug-resistant strain): 0.12 µg/mL
Cc1ccc2[nH]nc(-c3nnc(Nc4ccc(O)cc4)s3)c2c1  MIC (ATCC29213): 18.3 µg/mL
COc1c(N2C[C@@H]3CCCN[C@@H]3C2)c(F)cc2c(=O)c(C(=O)O)cn(C3CC3)c12  MIC (agar dilution; ATCC25923): 0.0625 µg/mL
c1ccc(CSc2nc3ccccc3cc2CNCc2ccc(CN3CCCC3)cc2)cc1  MIC (broth dilution): 64 µg/mL
